Assay results as given in ChEMBL document CHEMBL1123352, “Anticonvulsant activity of 2- and 3-aminobenzanilides” (J Med Chem, 1986).
Activity calls are given as the source filed them. The rule behind the calls is not given here.

Key:
Mus musculus [1] = assay: Compound was tested for toxicity by rotarod assay method in mice 30 min after ip administration of 300 mg/kg; A=Active; assay type: organism-based; parameters: dose 300 mg/kg, route intraperitoneal; conditions: in vivo, 0.5 h
Mus musculus [2] = assay: Anticonvulsant activity against maximal electroshock (MES) induced seizures in mice 30 minutes after ip administration of 300 mg/kg; A=Active; assay type: functional, organism-based; parameters: dose 300 mg/kg
Summary of the method: (§1)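 Male Carworth Farms No. 1 mice were dosed ip with compound in 30% polyethylene glycol 400, at 30, 100 and 300 mg/kg and sometimes 600 mg/kg, and tested 30 min and 4 h later. A drop of 0.9% saline went in the eye, then 60-cycle AC at 50 mA was given for 0.2 s via corneal electrodes. Protection meant abolition of hind limb tonic extension.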

Mus musculus [3] = assay: Anticonvulsant activity against subcutaneous pentylenetetrazole induced convulsions in mice 4 hr after ip administration of 600 mg/kg.; assay type: functional, organism-based; parameters: dose 600 mg/kg
Summary of the method: (§2)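 Male Carworth Farms No. 1 mice were dosed ip with compound in 30% PEG 400, at 30–600 mg/kg, and read at 30 min and 4 h. Pentylenetetrazole was given at 85 mg/kg as a 0.5% solution sc in the posterior midline. Protection meant no single episode of clonic spasms lasting at least 5 s over a 30-min observation.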

Mus musculus [4] = assay: Anticonvulsant activity against subcutaneous pentylenetetrazole induced convulsions in mice 30 min after ip administration of 600 mg/kg.; assay type: functional, organism-based; parameters: dose 600 mg/kg; summary of the method: as §2
Mus musculus [5] = assay: Compound was tested for toxicity by rotarod assay method in mice after intraperitoneal administration after 4 hours; A=Active; assay type: organism-based; conditions: in vivo, ip
Mus musculus [6] = assay: Anticonvulsant activity against maximal electroshock (MES) induced seizures in mice 4 hours after ip administration of 600 mg/kg; A=Active; assay type: functional, organism-based; parameters: dose 600 mg/kg; summary of the method: as §1
Mus musculus [7] = assay: Compound for anticonvulsant activity against maximal electroshock (MES)-induced seizures in mice after administration; assay type: functional; summary of the method: as §1
Mus musculus [8] = assay: Compound for anticonvulsant activity against subcutaneous pentylenetetrazole-induced convulsions in mice after administration; assay type: functional; conditions: sc; summary of the method: as §2
Mus musculus [9] = assay: Anticonvulsant activity against maximal electroshock (MES) induced seizures in mice 4 hours after ip administration of 600 mg/kg.; assay type: functional, organism-based; parameters: dose 600 mg/kg; summary of the method: as §1
Mus musculus [10] = assay: Compound was tested for toxicity by rotarod assay method in mice 4 hours after ip administration of 600 mg/kg; NA=No activity; assay type: organism-based; parameters: dose 600 mg/kg, route intraperitoneal; conditions: in vivo
Mus musculus [11] = assay: Compound was tested for toxicity by rotarod assay method in mice 30 min after ip administration of 600 mg/kg; No activity; assay type: organism-based; parameters: dose 600 mg/kg, route intraperitoneal; conditions: in vivo, 0.5 h
Mus musculus [12] = assay: Anticonvulsant activity against sc pentylenetetrazole induced convulsions in mice 30 minutes after ip administration of 600 mg/kg; A=Active; assay type: functional, organism-based; parameters: dose 600 mg/kg; summary of the method: as §2
Mus musculus [13] = assay: Anticonvulsant activity against maximal electroshock (MES) induced seizures in mice 30 minutes after ip administration of 600 mg/kg; A=Active; assay type: functional, organism-based; parameters: dose 600 mg/kg; summary of the method: as §1

Row | SMILES | Toxicity (Mus musculus [1]) | Anticonvulsant activity (Mus musculus [2]) | Anticonvulsant activity (Mus musculus [3]) | Anticonvulsant activity (Mus musculus [4]) | Toxicity (Mus musculus [5]) | Anticonvulsant activity (Mus musculus [6]) | ED50 (Mus musculus [7]) [mg/kg] | ED50 (Mus musculus [8]) [mg/kg] | Anticonvulsant activity (Mus musculus [9]) | Toxicity (Mus musculus [10]) | Toxicity (Mus musculus [11]) | Anticonvulsant activity (Mus musculus [12]) | Anticonvulsant activity (Mus musculus [13])
1 | CC(C)c1ccccc1NC(=O)c1cccc(N)c1 | Active | Active | inactive | inactive | Active | Active | – | – | – | – | – | – | –
2 | CCCC(CCC)C(=O)O [VALPROIC ACID] | – | – | – | – | – | – | 272 | 149 | – | – | – | – | –
3 | Cc1ccc(NC(=O)c2cccc(N)c2)cc1C | – | – | inactive | – | – | – | – | – | inactive | Not Active | Not Active | Active | Active
